Experimental findings from ChEMBL document CHEMBL4316616, “Efficacy of TLR7 agonistic imidazoquinoline as immunochemotherapeutic agent against P. Berghei ANKA infected rodent host” (Bioorg Med Chem Lett, 2019) are described below.

The source made the active and inactive calls. No cut-off for these calls is given here.

The test system of series [1] is Plasmodium berghei. The series is described as follows: Antiparasitic activity against Plasmodium berghei ANKA infected in Swiss albino mouse assessed as reduction in parasitemia at 10 mg/kg, po by Peter's 4 day test. In kind it is functional. More on the design: scale not given: the % may be the effect or the level left.
The test system of series [2] is Plasmodium berghei. In words: Antimalarial activity against Plasmodium berghei ANKA infected in Swiss albino mouse assessed as reduction in parasitemia at 25 mg/kg, po for 4 days dosed 2 hrs post infection and measured 5 days post infection by Giemsa staining based Peter's 4 day test. In kind it is functional. More on the design: scale not given: the % may be the effect or the level left.

Series [3] deals with Plasmodium berghei. In words: Antiparasitic activity against Plasmodium berghei ANKA infected in Laca mouse assessed as increase in Treg cell level in brain at 10 mg/kg, po administered for 4 days measured on day 10 by flow cytometry. Format: functional, organism-based.
Series [4] relates to Plasmodium berghei. In words: Antiparasitic activity against Plasmodium berghei ANKA infected in Laca mouse assessed as increase in serum IL-27 level at 10 mg/kg, po administered for 4 days measured on day 10 by sandwich ELISA. Format: functional, organism-based.
Series [5] has as its system Plasmodium berghei. In words: Antiparasitic activity against Plasmodium berghei ANKA infected in Laca mouse assessed as reduction in parasitemia at 10 mg/kg, po administered for 4 days measured up to day 15 by Giemsa-staining based assay. Format: functional, organism-based.
Series [6] has as its system Plasmodium berghei. In words: Antiparasitic activity against Plasmodium berghei ANKA infected in Laca mouse assessed as reduction in CD3+ cell level in brain at 10 mg/kg, po administered for 4 days measured on day 10 by flow cytometry. In kind it is functional, organism-based. For orientation: Flow cytometry measures light scatter and fluorescence of single cells or particles in a stream.

For series [7], the system named is Plasmodium berghei. The series is described as follows: Antiparasitic activity against Plasmodium berghei ANKA infected in Laca mouse assessed as increase in serum IL-10 level at 10 mg/kg, po administered for 4 days measured on day 10 by sandwich ELISA. Format: functional, organism-based. Background: ELISA stands for enzyme-linked immunosorbent assay.
Series [8] relates to Plasmodium berghei. The series is described as follows: Antiparasitic activity against Plasmodium berghei ANKA infected in Laca mouse assessed as increase in IFN-gamma level in serum at 10 mg/kg, po administered for 4 days measured on day 10 by sandwich ELISA.
Series [9] deals with Plasmodium berghei. In words: Antiparasitic activity against Plasmodium berghei ANKA infected in Laca mouse assessed as reduction in CD4+ cell level in brain at 10 mg/kg, po administered for 4 days measured on day 10 and 21 by flow cytometry. In kind it is functional, organism-based.
For series [10], the system named is Plasmodium berghei. In words: Antiparasitic activity against Plasmodium berghei ANKA infected in Laca mouse assessed as increase in serum IL-12 level at 10 mg/kg, po administered for 4 days measured on day 10 by sandwich ELISA. In kind it is functional, organism-based.
Series [11] concerns Plasmodium berghei. In words: Antiparasitic activity against Plasmodium berghei ANKA infected in Laca mouse assessed as parasitemia at 10 mg/kg, po administered for 4 days measured on day 17 by Giemsa-staining based assay. Format: functional.
The nature of series [12]: Toxicity in Laca mouse infected with Plasmodium berghei ANKA assessed as death at 10 mg/kg, po administered for 4 days measured on day 21. As to conditions: in vivo, 96 h. Format: organism-based. In short, it runs like this: (§1)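 Groups of 6 mice, infected i.p. on D0 with 1x10⁶ P. berghei ANKA parasitized RBCs. Chloroquine 10 mg/kg given orally in 0.2 mL/mouse daily D0–D3. Infected PBS-dosed and uninfected controls were included. Mice were followed for survival, with parasitemia checked on Giemsa-stained thin blood smears of individual mice.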

The test system of series [13] is Plasmodium berghei. In words: Antiparasitic activity against Plasmodium berghei ANKA infected in Laca mouse assessed as reduction in CD8+ cell level in brain at 10 mg/kg, po administered for 4 days measured on day 10 by flow cytometry. In kind it is functional, organism-based.
Series [14] has as its system Plasmodium berghei. In words: Antiparasitic activity against Plasmodium berghei ANKA infected in Laca mouse assessed as increase in CD3+ cell level in spleen at 10 mg/kg, po administered for 4 days measured on day 10 by flow cytometry. Format: functional, organism-based.
Series [15] in a line: Toxicity in Laca mouse infected with Plasmodium berghei ANKA assessed as death at 10 mg/kg, po administered for 4 days measured after 21 days. Format: organism-based. As to conditions: in vivo, 504 h. An outline of the steps: as §1
The test system of series [16] is Plasmodium berghei. In words: Antiparasitic activity against Plasmodium berghei ANKA infected in Laca mouse assessed as parasitemia at 10 mg/kg, po administered for 4 days measured on day 21 by Giemsa-staining based assay. In kind it is functional.
The subject of series [17] is Plasmodium berghei. The series is described as follows: Antiparasitic activity against Plasmodium berghei ANKA infected in Laca mouse assessed as decrease in serum TNFalpha level at 10 mg/kg, po administered for 4 days measured on day 10 by sandwich ELISA. In kind it is functional, organism-based.

Turning to `CCN(CC)CCCC(C)Nc1ccnc2cc(Cl)ccc12` (configuration not stated) [CHLOROQUINE], the Activity is listed as 58.3% with Plasmodium berghei [1]; 89.04% with Plasmodium berghei [2]; 5.99% in the series with Plasmodium berghei [11]; “Toxic” in series [12]; “Toxic” in series [15]; 10.76% in the series on Plasmodium berghei [16]. Besides, the outcome with Plasmodium berghei [3], with Plasmodium berghei [4], with Plasmodium berghei [5], in the series with Plasmodium berghei [6], in the series with Plasmodium berghei [7] and in the series on Plasmodium berghei [8] was Active. Besides, the outcome in the series with Plasmodium berghei [9], with Plasmodium berghei [10], in the series with Plasmodium berghei [13], with Plasmodium berghei [14] and in the series on Plasmodium berghei [17] was Active.
